HUVEC inhibit = inhibitors of HUVEC proliferation, primary screen, cell-based, 384-well. CellTiter-Glo luminescence, 72 h; hits give low values. viability, % at 10 µM (by protocol). actives 1.1% (n = 86,000). AID 648, 2007;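 active = viability at or below 30%; inactive = viability above 30%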;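 also: 100% = median luminescence of DMSO-only cell control wells on each plate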
H69AR inhibit = proliferation blockers of H69AR lung cancer cells, primary screen, cell-based, human, 86K library; viability, % at 10 µM; actives 6% (n = 85,000); H69AR lung tumor viability, ATP luminescence, 72 h; hits give low values;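 active = viability at or below 40%; inactive = viability above 40%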;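 also: multidrug resistant small cell line overexpressing MRP-1 efflux transporter; 100% = mean luminescence of untreated control wells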
PTEN del growth = growth suppression of PTEN-null HCT116, primary screen, cell-based, CellTiter-Glo; HCT116 PTEN-null viability, 60 h; hits give low values; viability, % at 10 µM; actives 1.2% (n = 140,000);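 active = viability at or below a set limit, 4 SD under the median of all tested compounds, cut at about 3.7% in these data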;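 also: PTEN knockout HCT116 line with beta catenin targeted HCT116 as companion control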
bCat KO growth = primary screen for growth suppressors in beta-catenin knockout HCT116 cells (colon tumor, human); HCT116 beta-catenin knockout viability, CellTiter-Glo, 60 h; hits give low values; viability, % at 10 µM; actives 1.5% (n = 140,000); AID 818, 2007;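 active = viability at or under a set limit, the compound median less 4 SD, cut at about 6% in these data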;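 also: 0% = Hyamine 1622 control at 20 µM and 100% = untreated cell control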
Fibroblast inh = antiproliferative effect on LL 47 fibroblasts – human, LL 47 cells, CellTiter-Glo luminescence, primary screen; viability, % at 10 µM; LL 47 human lung fibroblast viability, ATP luminescence; hits give low values; actives 1.1% (n = 85,000);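 active = viability at or below 50% in the single dose screen; inactive = viability above 50%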;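 also: compound exposure lasted 72 h before the ATP readout; 100% = median luminescence of untreated cell-only wells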
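Test system: LL 47 human lung fibroblasts; Quantity: 1,150 cells/well; Buffer or medium: IMEM plus 15% FBS; Dosing: tenfold compound dosing solution, DMSO at 0.1%; Timing: overnight cell rest, 72 h compound treatment at 37 °C; Detection: ATP-based CellTiter-Glo luminescent readout; Read-out basis: viability percentage against median untreated-cell control; Controls: cell-only wells, no compound.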
An asterisk follows results filed as active; x = no result shown. The full list was thinned out, with hits kept by preference.

SMILES	HUVEC inhibit	H69AR inhibit	PTEN del growth	bCat KO growth	Fibroblast inh
CCOc1ccc(NC(=O)CSC(N)=O)cc1	47	15*	97	87	102
CCOC(=O)C1C(=O)C=C(c2ccc([N+](=O)[O-])cc2)CC1c1ccccc1 (centres undefined)	x	x	74	77	x
Cc1ccc(S(=O)(=O)N2CCC(=O)N(C(COCc3ccc(C(F)(F)F)cc3)C(C)C)CC2)cc1 (centres undefined)	x	x	30	24	x
N#Cc1nc(COc2ccc(-c3ccccc3)cc2)oc1NCCCN1CCOCC1	6.3*	49	33	25	103
Cc1ccc(NC(=O)CN(C)C(=O)COc2c(Cl)cc(Cl)c3ccc(C)nc23)cc1	x	x	83	74	x
COc1ccc(C(=O)O/N=C(\N)Cc2ccc(Cl)cc2)cc1OC	x	x	2.4*	0.9*	x
COc1cc(/C=C2\CC/C(=C\c3cc(OC)c(O)c(OC)c3)C2=O)cc(OC)c1O	x	x	2.5*	2.1*	x
CCCCNCc1cc(Br)c(OCc2cccs2)c(OC)c1	x	x	1.3*	1.4*	x
COc1ccccc1C1c2c(oc3ccc(Cl)cc3c2=O)C(=O)N1c1cc(C)on1 (centres undefined)	42	40*	x	x	36*
CCOc1ccccc1Nc1nc(-c2sc(NC(=O)c3cccc(Cl)c3)nc2C)cs1	x	x	6	5.1*	x
OC1CN=C2CCCc3c2n(c2ccc(Cl)cc32)C1 (centres undefined)	106	84	71	71	100
COC(=O)CCSc1cc(NCCOC(C)=O)c([N+](=O)[O-])c2nonc12	x	x	96	96	x
Cc1cccc2cc(CN(CCCO)C(=O)Nc3cccc(Cl)c3)c(=O)[nH]c12	76	54	66	68	93
CCCn1c(SCC(=O)Nc2nc3c(s2)CCCC3)nc2c1c(=O)n(C)c(=O)n2C	83	32*	73	91	93
CCC(C)n1ncn(-c2ccc(N3CCN(c4ccc(O)cc4)CC3)cc2)c1=O (centres undefined)	x	x	70	77	x
O=C(NC1CC1)c1ccc2c(c1)ncn2C1CCCC1	x	x	92	97	x
Cc1ccc(-c2cc(C(=O)Nc3cccnc3)c3ccccc3n2)o1	82	60	86	86	103
Cc1ccc(/C=N/NC(=O)CCSc2ccccc2)cc1	x	x	95	97	x
C=CCNC(=S)N/N=C(\C)c1ccccn1	19*	20*	7	7	9.2*
O=C(N/N=C/c1c[nH]c2ccccc12)c1[nH]c2ccc(Br)cc2c1-c1ccccc1	x	x	1.2*	1.3*	x
Cc1ccc2[nH]c3c(c2c1)CN(C(=O)CN1CCN(c2cccc(C)c2C)CC1)CC3	69	42	66	67	106
CC1CCc2c(sc3nc(C4CC4)nc(N4CCN(C(=O)c5ccco5)CC4)c23)C1 (centres undefined)	64	76	x	x	100
O=[N+]([O-])c1cccnc1N1CCC(c2cc(-c3ccc(Cl)cc3Cl)n[nH]2)CC1	52	84	51	70	107
CN(C)c1ccc(N/C=C/C(=O)c2ccc(F)cc2)cc1	48	35*	44	39	99
CCCS(=O)(=O)c1c(S(=O)(=O)CCC)c2cc(CC)ccn2c1C(=O)OC	103	24*	81	84	91
SMILES	HUVEC inhibit	H69AR inhibit	PTEN del growth	bCat KO growth	Fibroblast inh
Cc1cc(C)n(CC(=O)NCc2cc(-c3nn(C)c(=O)c4ccccc34)ccc2C)n1	94	30*	97	89	96
COC(=O)c1ccc(/C=C/C(=O)c2ccc(OC)cc2)cc1	x	x	7	11	x
Cc1ccc(NC(=O)C2CCN(S(C)(=O)=O)CC2)cc1	104	104	87	91	89
C=CCn1c(SCC(=O)Nc2ccccc2OC)nnc1-c1ccco1	84	87	71	69	91
CCOC(=O)c1ccc(-c2ccc(C3Nc4ccccc4C(=O)N3O)o2)cc1 (centres undefined)	x	x	6	5.4*	x
Cn1cc([N+](=O)[O-])c(C(=O)Nc2cc(Oc3ccccc3)cc([N+](=O)[O-])c2)n1	x	x	1.7*	1.6*	x
CC1=NNC(=O)/C1=C\c1cn(-c2ccccc2)nc1-c1ccc(Cl)cc1	x	x	1.4*	1.4*	x
CCCCc1nc2ccccc2c(=O)n1NC(=O)c1c(O)c2c(n(CC(C)C)c1=O)CCCC2	113	9.7*	44	42	76
N=C(N)SCc1ccc(Cl)cc1Cl	x	x	91	88	x
CCOC(=O)c1ccc(NC(=O)CSc2nc(NC(=O)c3ccccc3)c3c(C)c(C)oc3n2)cc1	93	22*	66	81	97
CCOc1ccc(CCNc2ccc3nnc(-c4ccccc4)n3n2)cc1OCC	x	x	18	60	x
CC(OC(=O)c1cc2c(s1)CCCCC2)C(=O)NC(N)=O (centres undefined)	x	x	88	93	x
COc1ccc(-c2nnc(SCCc3ccccc3)n2N)cc1	100	96	109	96	46*
Cc1ccc(S(=O)(=O)CCC(=O)Nc2nc3c(s2)CCCC3)cc1	79	24*	26	16	51
CC(C)Cc1cc(C(=O)Nc2sc3c(c2C#N)CCCC3)no1	97	91	90	96	91
O=C(CSc1nc(-c2ccco2)cc(C(F)(F)F)n1)Nc1ccc2c(c1)OCO2	68	24*	64	68	90
CCOc1ccc(Cl)cc1S(=O)(=O)n1cnc2cc(C)c(C)cc21	91	57	80	77	91
O=[N+]([O-])c1ccc(Cl)cc1Sc1ccccn1	x	x	93	92	x
COc1ccc(C2c3c(ncn(CCN4CCOCC4)c3=N)Oc3ccc4ccccc4c32)cc1OC (centres undefined)	71	1.9*	43	49	89
O=C(c1ccc(Cn2cc(Br)cn2)cc1)N1CCN(c2ccccc2)CC1	55	8.8*	43	57	90
Cc1ccc(S(=O)(=O)N2CCC(C(=O)Nc3nnc(-c4ccco4)s3)CC2)cc1	61	38*	100	92	67
Cc1ccc(-c2nn3c(C)nnc3s2)cc1NC(=O)c1ccc(-c2ccc(Cl)cc2Cl)o1	6.5*	104	3.2*	2.3*	6.5*
O=C(COC(=O)CCCOc1ccc(Cl)cc1Cl)Nc1cccc(Cl)c1	x	x	94	86	x
